pIC50: −log10 of the molar value.
Experiments:
[1] = tested on: MCF7; test: Evaluated for the inhibitory concentration required to cause growth inhibition of MCF-7 breast cell line using the MTT Cytotoxicity Assay; format: functional, cell-based; details: Homo sapiens
How it was run: (§1)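 MTT microculture tetrazolium growth assay on human cell lines and normal fibroblasts. Cells seeded at 1000 cells/well, with compound added 24 h after plating. Cultures then incubated a further 6 days at 37 °C before MTT read-out of growth versus untreated cells.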

[2] = tested on: OVCAR-3; test: Evaluated for the inhibitory concentration required to cause growth inhibition of OVCAR-3 ovarian cell line using the MTT Cytotoxicity Assay; format: functional, cell-based; details: Homo sapiens; how it was run: as §1
[3] = tested on: RPMI-7951; test: Evaluated for the inhibitory concentration required to cause growth inhibition of RPMI7951 melanoma cell line using the MTT Cytotoxicity Assay; format: functional, cell-based; details: Homo sapiens; how it was run: as §1
[4] = tested on: LOX IMVI; test: Evaluated for the inhibitory concentration required to cause growth inhibition of LOX melanoma cell line using the MTT Cytotoxicity Assay; format: functional, cell-based; details: Homo sapiens; how it was run: as §1
[5] = tested on: U-251; test: Evaluated for the inhibitory concentration required to cause growth inhibition of U251 cell line of central nervous system (CNS) using the MTT Cytotoxicity Assay; format: functional, cell-based; details: Homo sapiens
How it was run: (§2)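 MTT cell-growth assay in human cell lines: cells harvested and seeded at 1000 cells/well in 96-well plates. Compound added after 24 h, then cultures incubated a further 6 days at 37 °C. Growth measured with and without agent.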

[6] = tested on: A549; test: Evaluated for the inhibitory concentration required to cause growth inhibition of A549Rem- cell line of lung using the MTT Cytotoxicity Assay; format: functional, cell-based; details: Homo sapiens; how it was run: as §1
[7] = tested on: WiDr; test: Evaluated for the inhibitory concentration required to cause growth inhibition of WiDR colon cell line using the MTT Cytotoxicity Assay; format: functional, cell-based; details: Homo sapiens; how it was run: as §2
[8] = tested on: HOS-TE85; test: Evaluated for the inhibitory concentration required to cause growth inhibition of TE85Mer+ sarcoma cell line using the MTT Cytotoxicity Assay; format: functional, cell-based; details: Homo sapiens; how it was run: as §1
[9] = tested on: NCI-H358; test: Evaluated for the inhibitory concentration required to cause growth inhibition of H358M cell line of lung using the Microculture Tetrazolium (MTT) Cytotoxicity Assay; format: functional, cell-based; details: Homo sapiens; how it was run: as §1
[10] = tested on: OVCAR-4; test: Evaluated for the inhibitory concentration required to cause growth inhibition of OVCAR-4 ovarian cell line using the MTT Cytotoxicity Assay; format: functional, cell-based; details: Homo sapiens; how it was run: as §1
[11] = tested on: NCI-H460; test: Evaluated for the inhibitory concentration required to cause growth inhibition of H460 cell line of lung using the Microculture Tetrazolium (MTT) Cytotoxicity Assay; format: functional, cell-based; details: Homo sapiens; how it was run: as §1
[12] = tested on: TE-671; test: Evaluated for the inhibitory concentration required to cause growth inhibition of TE-671 cell line of central nervous system (CNS)using the MTT Cytotoxicity Assay; format: functional, cell-based; details: Homo sapiens; how it was run: as §1
[13] = tested on: MAR BEL fibroblasts cell line; test: Evaluated for the inhibitory concentration required to cause growth inhibition of MAR BEL fibroblasts cell line using the MTT Cytotoxicity Assay; format: functional, cell-based; details: Homo sapiens; how it was run: as §1
[14] = tested on: DOD-1; test: Evaluated for the inhibitory concentration required to cause growth inhibition of DOD-1 breast cell line using the MTT Cytotoxicity Assay; format: functional, cell-based; details: Homo sapiens; how it was run: as §1
[15] = tested on: NCI-H125; test: Evaluated for the inhibitory concentration required to cause growth inhibition of H125 cell line of lung using the Microculture Tetrazolium (MTT) Cytotoxicity Assay; format: functional, cell-based; details: Homo sapiens; how it was run: as §1
[16] = tested on: NCI-H23; test: Evaluated for the inhibitory concentration required to cause growth inhibition of H23 cell line of lung using the Microculture Tetrazolium (MTT) Cytotoxicity Assay; format: functional, cell-based; details: Homo sapiens; how it was run: as §1
[17] = tested on: Malme-3M; test: Evaluated for the inhibitory concentration required to cause growth inhibition of MALME-3M melanoma cell line using the MTT Cytotoxicity Assay; format: functional, cell-based; details: Homo sapiens; how it was run: as §1
[18] = tested on: CCD 19Lu; test: Evaluated for the inhibitory concentration required to cause growth inhibition of CCD-19Lu fibroblasts cell line using the MTT Cytotoxicity Assay; format: functional, cell-based; details: Homo sapiens; how it was run: as §1
[19] = tested on: A704; test: Evaluated for the inhibitory concentration required to cause growth inhibition of A704Rem- renal cell line using the MTT Cytotoxicity Assay; format: functional, cell-based; details: Homo sapiens; how it was run: as §1
[20] = tested on: NCI-H522 (Homo sapiens); test: Evaluated for the inhibitory concentration required to cause growth inhibition of H522 cell line of lung using the Microculture Tetrazolium (MTT) Cytotoxicity Assay
[21] = tested on: A-427; test: Evaluated for the inhibitory concentration required to cause growth inhibition of A427Mer- cell line of lung using the MTT Cytotoxicity Assay; format: functional, cell-based; details: Homo sapiens; how it was run: as §1
[22] = tested on: SK-MEL-5; test: Evaluated for the inhibitory concentration required to cause growth inhibition of SK-MEL-5 melanoma cell line using the MTT Cytotoxicity Assay; format: functional, cell-based; details: Homo sapiens; how it was run: as §1
[23] = tested on: NCI/ADR-RES; test: Evaluated for the inhibitory concentration required to cause growth inhibition of MCF-7ADR breast cell line using the MTT Cytotoxicity Assay; format: functional, cell-based; details: Homo sapiens; how it was run: as §1
[24] = tested on: A673; test: Evaluated for the inhibitory concentration required to cause growth inhibition of A673Mer+ sarcoma cell line using the MTT Cytotoxicity Assay; format: functional, cell-based; details: Homo sapiens; how it was run: as §1
[25] = tested on: NCI-H322M; test: Evaluated for the inhibitory concentration required to cause growth inhibition of H322M cell line of lung using the Microculture Tetrazolium (MTT) Cytotoxicity Assay; format: functional, cell-based; details: Homo sapiens; how it was run: as §1
[26] = tested on: A498; test: Evaluated for the inhibitory concentration required to cause growth inhibition of A498Rem- renal cell line using the MTT Cytotoxicity Assay; format: functional, cell-based; details: Homo sapiens; how it was run: as §1
[27] = tested on: A549; test: Evaluated for the antineoplastic activity against A549 lung (nonsmall cell) tumor xenograft in nude mice after administering 3 injections (intra peritoneally) at a dose of 100 mg/kg; format: functional, Homo sapiens
How it was run: (§3)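 Nude mice bearing human tumor xenografts; compound given intraperitoneally as three injections at 4-day intervals. Antitumor activity expressed as % T/C at each dose level. Performed under the NCI Developmental Therapeutics Program.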

[28] = Evaluated for the antineoplastic activity against LOX amelanotic melanoma tumor xenograft in nude mice after administering 3 injections (intra peritoneally) at a dose of 25 mg/kg; format: functional, Homo sapiens; how it was run: as §3
[29] = tested on: A549; test: Evaluated for the antineoplastic activity against A549 lung (nonsmall cell) tumor xenograft in nude mice after administering 3 injections (intra peritoneally) at a dose of 200 mg/kg; format: functional, Homo sapiens; how it was run: as §3
[30] = tested on: MX1; test: Evaluated for the antineoplastic activity against MX-1 mammary tumor xenograft in nude mice after administering 3 injections (intra peritoneally) at a dose of 150 mg/kg; format: functional, Homo sapiens; how it was run: as §3
[31] = Evaluated for the antineoplastic activity against M5 sarcoma tumor xenograft in nude mice after administering 4 injections (intra peritoneally) at a dose of 50 mg/kg; format: functional, Mus musculus
How it was run: (§4)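 M5 sarcoma-bearing mice given four intraperitoneal injections at 4-day intervals. Activity reported as % T/C per dose. Performed under the NCI Developmental Therapeutics Program.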

[32] = Evaluated for the antineoplastic activity against LX-1 lung (small cell) tumor xenograft in nude mice after administering 3 injections (intra peritoneally) at a dose of 100 mg/kg; format: functional, Homo sapiens; how it was run: as §3
[33] = Evaluated for the antineoplastic activity against LOX amelanotic melanoma tumor xenograft in nude mice after administering 3 injections (intra peritoneally) at a dose of 100 mg/kg; format: functional, Homo sapiens; how it was run: as §3
[34] = tested on: L1210; test: Evaluated for the antineoplastic activity against L1210 leukemia tumor xenograft in nude mice after administering 5 injections (intra peritoneally) at a dose of 60 mg/kg; format: functional, Mus musculus
How it was run: (§5)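 Mice bearing L1210 leukemia dosed intraperitoneally once daily for 5 successive days (five injections). Activity reported as % T/C at each dose. Performed under the NCI Developmental Therapeutics Program.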

[35] = Evaluated for the antineoplastic activity against LX-1 lung (small cell) tumor xenograft in nude mice after administering 3 injections (intra peritoneally) at a dose of 50 mg/kg; format: functional, Homo sapiens; how it was run: as §3
[36] = Evaluated for the antineoplastic activity against LOX amelanotic melanoma tumor xenograft in nude mice after administering 3 injections (intra peritoneally) at a dose of 12.5 mg/kg; format: functional, Homo sapiens; how it was run: as §3
[37] = Evaluated for the antineoplastic activity against LX-1 lung (small cell) tumor xenograft in nude mice after administering 3 injections (intra peritoneally) at a dose of 25 mg/kg; format: functional, Homo sapiens; how it was run: as §3
[38] = tested on: L1210; test: Evaluated for the antineoplastic activity against L1210 leukemia tumor xenograft in nude mice after administering 5 injections (intra peritoneally) at a dose of 21.6 mg/kg; format: functional, Mus musculus; how it was run: as §5
[39] = tested on: A 172; test: Evaluated for the inhibitory concentration required to cause growth inhibition of A172Mer- cell line of central nervous system (CNS) using the MTT Cytotoxicity Assay; format: functional, cell-based; details: Homo sapiens; how it was run: as §1
[40] = tested on: MX1; test: Evaluated for the antineoplastic activity against MX-1 mammary tumor xenograft in nude mice after administering 3 injections (intra peritoneally) at a dose of 300 mg/kg; format: functional, Homo sapiens; how it was run: as §3
[41] = tested on: L1210; test: Evaluated for the antineoplastic activity against L1210 leukemia tumor xenograft in nude mice after administering 5 injections (intra peritoneally) at a dose of 36 mg/kg; format: functional, Mus musculus; how it was run: as §5
[42] = Evaluated for the antineoplastic activity against M5 sarcoma tumor xenograft in nude mice after administering 4 injections (intra peritoneally) at a dose of 12.5 mg/kg; format: functional, Mus musculus; how it was run: as §4
[43] = Evaluated for the antineoplastic activity against M5 sarcoma tumor xenograft in nude mice after administering 4 injections (intra peritoneally) at a dose of 25 mg/kg; format: functional, Mus musculus; how it was run: as §4
[44] = Evaluated for the antineoplastic activity against LOX amelanotic melanoma tumor xenograft in nude mice after administering 3 injections (intra peritoneally) at a dose of 50 mg/kg; format: functional, Homo sapiens; how it was run: as §3

C/N=N\N(C)C(C)=O
pIC50 [1]: 4.43 | pIC50 [2]: 4.26 | pIC50 [3]: 4.22 | pIC50 [4]: 4.52 | pIC50 [5]: 4.38 | pIC50 [6]: 4.26 | pIC50 [7]: 4.40 | pIC50 [8]: 4.40 | pIC50 [9]: 4.00 | pIC50 [10]: 4.35 | pIC50 [11]: 4.12 | pIC50 [12]: 5.15 | pIC50 [13]: 4.10 | pIC50 [14]: 4.22 | pIC50 [15]: 4.28 | pIC50 [16]: 4.38 | pIC50 [17]: 4.60 | pIC50 [18]: 4.11 | pIC50 [19]: 4.26 | pIC50 [20]: 4.52 | pIC50 [21]: 4.96 | pIC50 [22]: 4.43 | pIC50 [23]: 4.40 | pIC50 [24]: 4.19 | pIC50 [25]: 4.26 | pIC50 [26]: 4.32

C/N=N\N(C)C(=O)NC
T/C [27]: 8% | T/C [28]: 154% | pIC50 [1]: 4.52 | T/C [29]: -27% | pIC50 [2]: 4.40 | pIC50 [3]: 4.43 | T/C [30]: 15% | pIC50 [4]: 4.72 | T/C [31]: 177% | pIC50 [5]: 4.48 | pIC50 [6]: 4.22 | T/C [32]: -55% | T/C [33]: 230% | pIC50 [7]: 4.52 | pIC50 [8]: 4.46 | pIC50 [9]: 4.12 | pIC50 [10]: 4.46 | pIC50 [11]: 4.15 | T/C [34]: 186% | pIC50 [12]: 4.34 | T/C [35]: -34% | T/C [36]: 131% | T/C [37]: 6% | pIC50 [13]: 4.19 | pIC50 [14]: 4.42 | pIC50 [15]: 4.30 | pIC50 [16]: 4.66 | pIC50 [17]: 4.66 | pIC50 [18]: 4.15 | pIC50 [19]: 4.26 | pIC50 [20]: 4.62 | T/C [38]: 132% | pIC50 [21]: 5.05 | pIC50 [22]: 4.70 | pIC50 [23]: 4.46 | pIC50 [39]: 4.62 | T/C [40]: -13% | pIC50 [24]: 4.30 | T/C [41]: 146% | T/C [42]: 136% | pIC50 [25]: 4.38 | T/C [43]: 158% | pIC50 [26]: 4.43 | T/C [44]: 188%

O=NN(CCCl)C(=O)NCCCl [CARMUSTINE]
pIC50 [1]: 5.35 | pIC50 [2]: 4.82 | pIC50 [4]: 5.15 | pIC50 [5]: 4.82 | pIC50 [6]: 4.05 | pIC50 [9]: 4.01 | pIC50 [10]: 4.74 | pIC50 [11]: 4.10 | pIC50 [12]: 4.60 | pIC50 [14]: 4.43 | pIC50 [15]: 5.05 | pIC50 [16]: 5.30 | pIC50 [17]: 4.70 | pIC50 [18]: 3.52 | pIC50 [19]: 3.90 | pIC50 [20]: 4.70 | pIC50 [21]: 5.10 | pIC50 [22]: 4.57 | pIC50 [23]: 4.70 | pIC50 [39]: 4.74 | pIC50 [25]: 4.22 | pIC50 [26]: 3.96

— ChEMBL document CHEMBL1125138, “1,3-Dialkyl-3-acyltriazenes, a novel class of antineoplastic alkylating agents” (J Med Chem, 1990)
